Reference: ChEMBL document CHEMBL6092133, “Enhancing the therapeutic window for Spectinamide anti-tuberculosis Agents: Synthesis, Evaluation, and activation of phosphate prodrug 3408” (Bioorg Med Chem Lett, 2024)

Experiments:
[1] = Drug uptake in female BALB/c mouse plasma infected with Mycobacterium tuberculosis Erdman harboring pFCA-LuxAB plasmid at 400 mg/kg, SC measured after 15 mins; assay type: ADME, organism-based; details: in vivo, 0.25 h
Method in brief: (§1)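 Plasma was sampled from infected BALB/c mice in the acute efficacy study 15 min and 8 h after a 400 mg/kg dose. Parent drug and prodrug levels were each quantified in the prodrug-treated and parent-treated groups.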

[2] = test system: Mycobacterium tuberculosis; experiment: (§2) Antibacterial activity against Mycobacterium tuberculosis Erdman harboring pFCA-LuxAB plasmid infected in female BALB/c mouse model assessed as log reduction in bacterial burden in lung at 400 mg/kg, SC administered once daily for 12 days starting from day 7 and measured 3 days post last treatment relative to untreated control; assay type: functional; details: time 15 day
Method in brief: (§3)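 BALB/c mice given a low-dose aerosol infection with M. tuberculosis Erdman pFCA-LuxAB. Dosing ran once daily for 12 consecutive days from day 7 post-infection: 10 mg/kg orally or 400 mg/kg, as the line states. Lung bacterial burden (log10 CFU) was compared with untreated control, six mice per group.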

[3] = Drug uptake in female BALB/c mouse plasma infected with Mycobacterium tuberculosis Erdman harboring pFCA-LuxAB plasmid at 400 mg/kg, SC measured after 8 hrs; assay type: ADME, organism-based; details: in vivo; method in brief: as §1
[4] = (§4) Prodrug conversion in female BALB/c mouse plasma infected with Mycobacterium tuberculosis Erdman harboring pFCA-LuxAB plasmid assessed as 2-(5-chloropyridin-2-yl)-N-((2R,4R,4aS,5aR,6S,7S,8R,9S,9aR,10aS)-4a,7,9-trihydroxy-2-methyl-6,8-bis(methylamino)decahydro-2H-benzo[b]pyrano[2,3-e][1,4]dioxin-4-yl)acetamide formation at 400 mg/kg, SC measured after 8 hrs; assay type: ADME, organism-based; details: in vivo; method in brief: as §1
[5] = as §4, with “15 mins” for “8 hrs”; assay type: ADME, organism-based; details: in vivo, 0.25 h; method in brief: as §1
[6] = test system: Mycobacterium tuberculosis; experiment: as §2, with “10” for “400”, “po” for “SC”; assay type: functional; details: time 15 day; method in brief: as §3

Row | Compound | Drug uptake [1] | log(activity) [2] | Drug uptake [3] | Drug metabolism [4] | Drug metabolism [5] | log(activity) [6]
1 | CN[C@@H]1[C@H](O)[C@H](NC)[C@H]2O[C@]3(O)[C@H](O[C@@H]2[C@H]1O)O[C@H](C)C[C@H]3NC(=O)Cc1ccc(O)cn1 | Active | 1.13 | Active | – | – | –
2 | CN[C@@H]1[C@H](O)[C@H](NC)[C@H]2O[C@]3(O)[C@H](O[C@@H]2[C@H]1O)O[C@H](C)C[C@H]3NC(=O)Cc1ccc(OP(=O)(O)O)cn1 | Active | 1.11 | – | metabolite_detected | metabolite_detected | –
3 | CO[C@H]1/C=C/O[C@@]2(C)Oc3c(C)c(O)c4c(O)c(c(/C=N/N5CCN(C)CC5)c(O)c4c3C2=O)NC(=O)/C(C)=C\C=C\[C@H](C)[C@H](O)[C@@H](C)[C@@H](O)[C@@H](C)[C@H](OC(C)=O)[C@@H]1C [RIFAMPIN] | – | – | – | – | – | 1.21
